Legend:
[1] = target: Phosphodiesterase 4 (Rattus norvegicus) (UniProt P14270+P14646+P14644+P54748); assay: Displacement of [3H]rolipram from rat brain membranes at 10 uM; type: cell membranes; conditions: Membrane
[2] = target: T1, Phosphodiesterase 3 (Homo sapiens, UniProt Q14432+Q13370); assay: Inhibition of guinea pig ventricular Phosphodiesterase 3 at 200 uM; conditions: Cavia porcellus, target entry is the homologue from another species
[3] = target: T2, Phosphodiesterase 4 (Homo sapiens, UniProt P27815+Q08499+Q07343+Q08493); assay: Inhibition of guinea pig ventricular Phosphodiesterase 4 at 200 uM; type: protein assay; conditions: Cavia porcellus, target entry is the homologue from another species
Outline: (§1)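 Guinea pig ventricular PDE III/IV resolved by Mono-Q anion exchange (50–1000 mM sodium acetate gradient, Bis-Tris pH 6.5); isoenzymes characterized by substrate selectivity, Ca2+/calmodulin and selective inhibitors; pools stored -20 °C with 1 g/L BSA. Thompson–Strada assay, cAMP substrate 0.25 μM, duplicates; drugs in DMSO; IC50 by nonlinear regression or % inhibition at stated concentration, n = 3, ±SEM.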

[4] = target: T2, Phosphodiesterase 4; assay: Inhibition of guinea pig ventricular Phosphodiesterase 4; type: protein assay, Cavia porcellus; conditions: target entry is the homologue from another species
[5] = target: T1, Phosphodiesterase 3; assay: Inhibition of guinea pig ventricular Phosphodiesterase 3 at 20 uM; type: protein assay; conditions: Cavia porcellus, target entry is the homologue from another species; outline: as §1
[6] = target: T1, Phosphodiesterase 3; assay: Inhibition of guinea pig ventricular Phosphodiesterase 3; type: protein assay, Cavia porcellus; conditions: target entry is the homologue from another species

Compound: Cc1nn(C)c2c(=O)n(Cc3ccccc3)nc(-c3ccccc3)c12
- inhibition [1]: 11%
- inhibition [2]: 30%
- inhibition [3]: 45%

Compound: CCn1nc(-c2ccccc2)c2c(c1=O)N(C)CC(C#N)=C2C
- IC50 [4]: 1.1 µM
- inhibition [5]: 51%

Compound: CCn1nc(-c2ccccc2)c2c(C)nn(C)c2c1=O
- inhibition [1]: 46%
- IC50 [4]: 7.4 µM
- inhibition [5]: 35%

Compound: CCOC(=O)c1nc2c(O)n(CC)nc(-c3ccccc3)c-2c1C
- IC50 [4]: 0.6 µM
- inhibition [5]: 30%

Compound: CCn1nc(-c2ccccc2)c2c(C)nnc-2c1O
- IC50 [4]: 2 µM
- inhibition [5]: 35%

Compound: CCOC(=O)c1sc2c(=O)n(CC)nc(-c3ccccc3)c2c1C
- IC50 [4]: 0.9 µM
- IC50 [6]: 5.9 µM

Compound: COc1ccc(C2CNC(=O)C2)cc1OC1CCCC1 (centres undefined) [ROLIPRAM]
- IC50 [6]: 242 µM

Compound: O=c1c2cccnc2c(-c2cccc(Cl)c2)nn1Cc1ccncc1
- IC50 [4]: 0.056 µM
- IC50 [6]: 5.1 µM

Compound: CCOC(=O)c1sc2c(=O)n(CC)nc(-c3cccc([N+](=O)[O-])c3)c2c1C
- IC50 [4]: 1.3 µM
- inhibition [5]: 25%

Compound: CCOC(=O)c1nc2c(O)n(Cc3ccccc3)nc(-c3ccccc3)c-2c1C
- inhibition [1]: 28%
- IC50 [4]: 31 µM
- inhibition [5]: 33%

Compound: CCOC(=O)c1sc2c(=O)n(CC)nc(-c3cccc(Cl)c3)c2c1C
- IC50 [4]: 0.8 µM
- inhibition [5]: 56%

Compound: CCOC(=O)c1sc2c(=O)n(Cc3ccccc3)nc(-c3ccccc3)c2c1C
- IC50 [4]: 11 µM
- inhibition [5]: 20%

Compound: Cc1nnc2c(O)n(Cc3ccccc3)nc(-c3ccccc3)c1-2
- inhibition [1]: 54%
- inhibition [2]: 60%
- IC50 [4]: 3.1 µM
